Reference: paper PMC6407133 (Journal of the American Chemical Society, 2018)
Where two headings read alike, the source gives them in different places.

Key:
[1] = tested on: non-confluent human foreskin fibroblast (HFF) cells; assay: Cell viability assay in mammalian cells; type: cell-based; conditions: non-confluent HFFs
How it was run: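 Nontransformed primary human foreskin fibroblasts, Mycoplasma-tested, seeded nonconfluent at 2500 cells/well less than 24 h before dosing. Test compound dose–response dilutions in media applied for 1 h (then washed out) or 72 h. Viability read by CellTiter-Blue. EC50 values are the mean of n = 9 cultures from three independent experiments run in triplicate.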

P. berghei = assay: Plasmodium berghei mouse model of infection; type: in vivo; conditions: CD1 mice, 50 mg/kg once daily for 4 days, intravenous
P. falciparum W2 = assay: P. falciparum replication assay; type: cell-based, Plasmodium falciparum; conditions: read-out: 72 h EC50 Pf; 72 h treatment, no washout; P. falciparum W2 ring stage

For `CC(C)C[C@@H](/C=C/S(C)(=O)=O)NC(=O)[C@H](CC(C)C)NC(=O)[C@H](Cc1c[nH]c2ccccc12)NC(=O)CN1CCOCC1` [WLL-vs], the EC50 ([1]; read-out: 1 h EC50 HFF, 1 h treatment) was 65.5 ± 15.2 µM, the EC50 ([1]; read-out: 72 h EC50 HFF, 72 h treatment) was 1.52 ± 0.41 µM and the “reduction of parasites on day 4” value (P. berghei) was 98%. The EC50 (P. falciparum W2) was 0.015 ± 0.005 µM.
